Values belong to the compound of their own block, whether it stands above or below them. Calls of active or inactive are those of the source. No cut-off for these calls is given here.
Tests used:
Endothelial cell = experiment: Induction of apoptosis in human endothelial cells by annexin V apoptosis assay; type: functional, cell-based
NCI-H460 [1] = experiment: Cytotoxicity against human H460 cells after 48 hrs by MTT assay; type: functional, cell-based; details: NCI-H460, 48 h
[2] = Cytotoxicity against human LCC6 cells after 48 hrs by MTT assay; type: functional, cell-based; details: LCC-6, 48 h
NCI-H460 [3] = experiment: Induction of apoptosis in human H460 cells by annexin V apoptosis assay; type: functional, cell-based
LCC6 = experiment: Induction of apoptosis in human LCC6 cells by annexin V apoptosis assay; type: functional, cell-based
SK-MEL-28 [4] = experiment: Antitumor activity against VEGF expressing human SK-MEL-28 cells xenografted in mouse assessed as loss of body weight at 5 to 10 mg/kg, ip after 24 days; type: functional, organism-based
Procedure, shortened: (§1)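 SK-MEL-28 V+ cells (engineered to overexpress VEGF) of over 95% viability were used to grow primary tumours in mice. These tumours were cut into 1 mm³ explants and implanted subcutaneously. Once tumours were palpable, mice were randomized and dosed intraperitoneally for 24 days: daily at 5 or 10 mg/kg, or every second day at 20 mg/kg. Tumours were measured by caliper every 2–5 days. Body weight and histology were assessed for toxicity.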

Mus musculus = experiment: Toxicity in VEGF expressing human SK-MEL-28 cells xenografted in mouse assessed as effect on histological indications at 5 to 10 mg/kg, ip daily for 24 days; details: in vivo
[5] = AUC (0 to 480 mins) in mouse at 36.8 umol/kg, ip; details: plasma
[6] = Half life in mouse at 36.8 umol/kg, ip; details: in vivo
[7] = Cmax in mouse at 36.8 umol/kg, ip within 30 mins; details: in vivo
[8] = Plasma clearance in mouse at 36.8 umol/kg, ip
[9] = Tmax in mouse at 36.8 umol/kg, ip; details: in vivo
[10] = Inhibition of tumor growth in human SK-MEL-28V+ cells xenografted in mouse at 20 mg/kg, ip administered every altenative day for 24 days; type: functional; details: 576 h, route intraperitoneal; procedure, shortened: as §1
[11] = Cmax in mouse at 38.2 umol/kg, ip within 30 mins; details: in vivo
[12] = Half life in mouse at 38.2 umol/kg, ip; details: in vivo
[13] = AUC (0 to 480 mins) in mouse at 38.2 umol/kg, ip; details: plasma
[14] = Tmax in mouse at 38.2 umol/kg, ip; details: in vivo
[15] = Plasma clearance in mouse at 38.2 umol/kg, ip
SK-MEL-28 [16] = experiment: Inhibition of tumor growth in VEGF expressing human SK-MEL-28 cells xenografted in mouse at 10 mg/kg, ip administered every altenative day for 24 days; type: functional; details: SK-MEL-28, ip, 576 h, route intraperitoneal

Structure (SMILES): COc1ccc(-n2c3cssc-3c(NC(C)=O)c2=O)cc1
- Activity (Endothelial cell): Active
- IC50 (NCI-H460 [1]): 53 nM
- IC50 [2]: 220 nM
- Activity (NCI-H460 [3]): Active
- Activity (LCC6): Active

Structure (SMILES): COc1ccc(-n2c3cssc-3c(NC(=O)C(F)(F)F)c2=O)c(OC)c1
- Activity (Endothelial cell): Active
- IC50 (NCI-H460 [1]): 170 nM
- IC50 [2]: 60 nM
- Activity (NCI-H460 [3]): Active
- Activity (LCC6): Active

Structure (SMILES): CC(=O)Nc1c2sscc-2n(Cc2ccccc2)c1=O
- Activity (Endothelial cell): Active
- IC50 (NCI-H460 [1]): 900 nM
- Activity (NCI-H460 [3]): Active
- Activity (LCC6): Active

Structure (SMILES): COc1ccc(C(=O)Nc2c3sscc-3n(-c3ccc(OC)cc3OC)c2=O)c(OC)c1
- Activity (Endothelial cell): Active
- IC50 (NCI-H460 [1]): 11 nM
- IC50 [2]: 251 nM
- Activity (NCI-H460 [3]): Active
- Activity (LCC6): Active

Structure (SMILES): CC(C)c1ccc(-n2c3cssc-3c(NC(=O)c3cc(O)c(C(C)C)c(O)c3)c2=O)cc1
- Activity (Endothelial cell): Active
- IC50 (NCI-H460 [1]): 150 nM
- IC50 [2]: 40 nM
- Activity (NCI-H460 [3]): Active
- Activity (LCC6): Active

Structure (SMILES): COc1ccc(-n2c3cssc-3c(NC(=O)c3cc(F)cc(F)c3)c2=O)c(OC)c1
- Activity (Endothelial cell): Active
- IC50 (NCI-H460 [1]): 11 nM
- IC50 [2]: 349 nM
- Activity (NCI-H460 [3]): Active
- Activity (LCC6): Active

- AUC(0-t) at 8 h [5]: 210 µM·h
- half-life [6]: 2.67 h
- Cmax [7]: 57 µM
- clearance [8]: 2.9 mL/min/kg
- Tmax [9]: 0.5 h
Structure (SMILES): COc1ccc(-n2c3cssc-3c(NC(=O)c3cc(C(F)(F)F)cc(C(F)(F)F)c3)c2=O)c(OC)c1
- Activity (SK-MEL-28 [4]): Active
- Activity (Mus musculus): Active
- Activity (Endothelial cell): Active
- IC50 (NCI-H460 [1]): 130 nM
- IC50 [2]: 160 nM
- Activity (NCI-H460 [3]): Active
- inhibition in vivo at 20 mg/kg [10]: 58%
- Activity (LCC6): Active

Structure (SMILES): O=C(Nc1c2sscc-2n(Cc2ccccc2)c1=O)c1cc(C(F)(F)F)cc(C(F)(F)F)c1
- Activity (Endothelial cell): Active
- IC50 (NCI-H460 [1]): 706 nM
- IC50 [2]: 1180 nM
- Activity (NCI-H460 [3]): Active
- Activity (LCC6): Active

Structure (SMILES): COc1ccc(-n2c3cssc-3c(NC(=O)c3ccco3)c2=O)c(OC)c1
- Activity (Endothelial cell): Active
- IC50 (NCI-H460 [1]): 50 nM
- IC50 [2]: 28 nM
- Activity (NCI-H460 [3]): Active
- Activity (LCC6): Active

Structure (SMILES): CC(=O)Nc1c2sscc-2n(-c2ccc(C)cc2)c1=O
- Activity (Endothelial cell): Active
- IC50 (NCI-H460 [1]): 44 nM
- IC50 [2]: 220 nM
- Activity (NCI-H460 [3]): Active
- Activity (LCC6): Active

Structure (SMILES): CCCCC(C)C(=O)Nc1c2sscc-2[nH]c1=O (stereo not drawn)
- Activity (Endothelial cell): Active
- IC50 (NCI-H460 [1]): 200 nM
- IC50 [2]: 200 nM
- Activity (NCI-H460 [3]): Active
- Activity (LCC6): Active

Structure (SMILES): COc1ccc(-n2c3cssc-3c(NC(=O)c3ccc(C(F)(F)F)cc3)c2=O)c(OC)c1
- Activity (Endothelial cell): Active
- IC50 (NCI-H460 [1]): 7 nM
- IC50 [2]: 85 nM
- Activity (NCI-H460 [3]): Active
- Activity (LCC6): Active

- Cmax [11]: 106 µM
- half-life [12]: 1.57 h
- AUC(0-t) at 8 h [13]: 102 µM·h
- Tmax [14]: 3 min
- clearance [15]: 6.3 mL/min/kg
Structure (SMILES): COc1ccc(-n2c3cssc-3c(NC(=O)c3cc(O)c(C(C)C)c(O)c3)c2=O)c(OC)c1
- Activity (Endothelial cell): Active
- IC50 (NCI-H460 [1]): 72 nM
- IC50 [2]: 70 nM
- Activity (NCI-H460 [3]): Active
- Activity (LCC6): Active

Structure (SMILES): CC(=O)O[C@H]1C(=O)[C@@]2(C)[C@H]([C@H](OC(=O)c3ccccc3)[C@]3(O)C[C@H](OC(=O)[C@H](O)[C@@H](NC(=O)c4ccccc4)c4ccccc4)C(C)=C1C3(C)C)[C@]1(OC(C)=O)CO[C@@H]1C[C@@H]2O [PACLITAXEL]
- inhibition in vivo at 10 mg/kg (SK-MEL-28 [16]): 37%

Structure (SMILES): CC(C)c1c(O)cc(C(=O)Nc2c3sscc-3n(Cc3ccccc3)c2=O)cc1O
- Activity (Endothelial cell): Active
- IC50 (NCI-H460 [1]): 170 nM
- IC50 [2]: 250 nM
- Activity (NCI-H460 [3]): Active
- Activity (LCC6): Active

Structure (SMILES): COc1ccc(-n2c3cssc-3c(NC(=O)C(F)(F)F)c2=O)cc1
- Activity (Endothelial cell): Active
- IC50 (NCI-H460 [1]): 190 nM
- IC50 [2]: 220 nM
- Activity (NCI-H460 [3]): Active
- Activity (LCC6): Active

Structure (SMILES): COc1ccc(-n2c3cssc-3c(NC(C)=O)c2=O)c(OC)c1
- Activity (Endothelial cell): Active
- IC50 (NCI-H460 [1]): 30 nM
- IC50 [2]: 190 nM
- Activity (NCI-H460 [3]): Active
- Activity (LCC6): Active

Structure (SMILES): COc1ccc(-n2c3cssc-3c(NC(=O)c3cccs3)c2=O)c(OC)c1
- Activity (Endothelial cell): Active
- IC50 (NCI-H460 [1]): 8 nM
- IC50 [2]: 210 nM
- Activity (NCI-H460 [3]): Active
- Activity (LCC6): Active
